Source: ChEMBL document CHEMBL4043295, “Marbostat-100 Defines a New Class of Potent and Selective Antiinflammatory and Antirheumatic Histone Deacetylase 6 Inhibitors” (J Med Chem, 2018)
Calls of active or inactive are those of the source. The calls are words filed in the database; no cut-off is given here.

Legend:
Histone deacetylase 2 = Histone deacetylase 2 (Homo sapiens, UniProt Q92769); assay: Inhibition of full length recombinant human C-terminal GST-tagged HDAC2 expressed in baculovirus-infected insect cells using RHKK(Ac)AMC as substrate after 60 mins by fluorimeter
Histone deacetylase 8 = biological target: T1, Histone deacetylase 8 (Homo sapiens, UniProt Q9BY41); assay: Inhibition of recombinant human C-terminal His-tagged HDAC8 (1 to 377 residues) expressed in baculovirus-infected insect cells using RHK(Ac)K(Ac)AMC as substrate after 60 mins by fluorimeter
T1 sequence (Q9BY41 whole entry): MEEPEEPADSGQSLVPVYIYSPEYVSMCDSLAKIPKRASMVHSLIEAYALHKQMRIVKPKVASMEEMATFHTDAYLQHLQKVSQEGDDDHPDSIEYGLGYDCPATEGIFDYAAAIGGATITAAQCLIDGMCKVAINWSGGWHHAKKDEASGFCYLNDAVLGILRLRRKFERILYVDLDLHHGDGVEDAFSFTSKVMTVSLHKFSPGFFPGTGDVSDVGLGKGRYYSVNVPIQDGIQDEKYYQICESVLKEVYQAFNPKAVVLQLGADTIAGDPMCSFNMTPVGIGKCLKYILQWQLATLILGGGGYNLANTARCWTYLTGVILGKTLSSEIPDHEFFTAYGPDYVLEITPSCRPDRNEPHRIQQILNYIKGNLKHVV

[1] = biological target: Histone deacetylase 3/Nuclear receptor corepressor 2 (HDAC3/NCoR2) (Homo sapiens, UniProt O15379); assay: biochemical; type: cell-based
Histone deacetylase 5 = Histone deacetylase 5 (Homo sapiens, UniProt Q9UQL6); assay: Inhibition of recombinant human C-terminal His-tagged HDAC5 (656 to 1122 residues) expressed in baculovirus-infected insect cells using Boc-Lys(TFA)-AMC as substrate after 60 mins by fluorimeter
Jurkat = assay: Cell cycle arrest in human Jurkat cells at 5 to 1000 nM after 24 hrs by propidium iodide staining-based flow cytometric method; type: functional
PBMC = assay: Induction of apoptosis in human PBMC at 50 to 1000 nM after 24 hrs by Annexin V/propidium iodide staining-based flow cytometric method; type: cell-based; settings: 1 µM
Mus musculus [2] = assay: In vivo inhibition of HDAC6 in DBA/1J mouse assessed as induction of tubulin acetylation in liver at 0.6 mg […] by Western blot method; type: functional, organism-based
Mus musculus [3] = assay: In vivo inhibition of HDAC6 in DBA/1J mouse assessed as induction of tubulin acetylation in kidney at 0.6 mg […] by Western blot method; type: functional, organism-based
Outline: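 Male DBA/1J mice received 0.6 mg inhibitor; organs were collected 2.5 h later and stored at −80 °C. Liver and kidney lysates were immunoblotted for acetylated tubulin and compared with untreated controls. Representative of at least two experiments.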

Mus musculus [4] = assay: Antiarthritic activity in DBA/1J mouse collagen-induced arthritis model assessed as decrease in clinical scores at 30 mg/kg, ip administered every morning for 12 to 14 days measured during compound dosing relative to vehicle-treated control; type: functional; design: scale not given: the % may be the effect or the level left
Outline: (§1)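 Collagen type II-induced arthritis in mice, treated at 30 mg/kg versus vehicle. Clinical arthritis score and paw swelling were followed over time from the start of treatment until the end of the experiment.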

Mus musculus [5] = assay: Antiarthritic activity in DBA/1J mouse collagen-induced arthritis model assessed as reduction in paw thickness at 30 mg/kg, ip administered every morning for 1 week measured during compound dosing; type: functional, organism-based; outline: as §1
Mus musculus [6] = assay: Antiarthritic activity in DBA/1J mouse collagen-induced arthritis model assessed as decrease in cellular invasion at 30 mg/kg, ip administered every morning for 12 to 14 days; type: functional, organism-based
Outline: (§2)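 Collagen type II-induced arthritis in mice, treated at 30 mg/kg versus vehicle. Arthritic paws were assessed histologically for synovial inflammation, cellular invasion, cartilage degradation and bone erosion.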

Mus musculus [7] = assay: Antiarthritic activity in DBA/1J mouse collagen-induced arthritis model assessed as decrease in degradation of cartilage at 30 mg/kg, ip administered every morning for 12 to 14 days; type: functional, organism-based; outline: as §2
[8] = biological target: T2, Protein deacetylase HDAC6 (Homo sapiens) (UniProt Q9UBN7); settings: 5 to 1000 nM
T2 sequence (whole entry): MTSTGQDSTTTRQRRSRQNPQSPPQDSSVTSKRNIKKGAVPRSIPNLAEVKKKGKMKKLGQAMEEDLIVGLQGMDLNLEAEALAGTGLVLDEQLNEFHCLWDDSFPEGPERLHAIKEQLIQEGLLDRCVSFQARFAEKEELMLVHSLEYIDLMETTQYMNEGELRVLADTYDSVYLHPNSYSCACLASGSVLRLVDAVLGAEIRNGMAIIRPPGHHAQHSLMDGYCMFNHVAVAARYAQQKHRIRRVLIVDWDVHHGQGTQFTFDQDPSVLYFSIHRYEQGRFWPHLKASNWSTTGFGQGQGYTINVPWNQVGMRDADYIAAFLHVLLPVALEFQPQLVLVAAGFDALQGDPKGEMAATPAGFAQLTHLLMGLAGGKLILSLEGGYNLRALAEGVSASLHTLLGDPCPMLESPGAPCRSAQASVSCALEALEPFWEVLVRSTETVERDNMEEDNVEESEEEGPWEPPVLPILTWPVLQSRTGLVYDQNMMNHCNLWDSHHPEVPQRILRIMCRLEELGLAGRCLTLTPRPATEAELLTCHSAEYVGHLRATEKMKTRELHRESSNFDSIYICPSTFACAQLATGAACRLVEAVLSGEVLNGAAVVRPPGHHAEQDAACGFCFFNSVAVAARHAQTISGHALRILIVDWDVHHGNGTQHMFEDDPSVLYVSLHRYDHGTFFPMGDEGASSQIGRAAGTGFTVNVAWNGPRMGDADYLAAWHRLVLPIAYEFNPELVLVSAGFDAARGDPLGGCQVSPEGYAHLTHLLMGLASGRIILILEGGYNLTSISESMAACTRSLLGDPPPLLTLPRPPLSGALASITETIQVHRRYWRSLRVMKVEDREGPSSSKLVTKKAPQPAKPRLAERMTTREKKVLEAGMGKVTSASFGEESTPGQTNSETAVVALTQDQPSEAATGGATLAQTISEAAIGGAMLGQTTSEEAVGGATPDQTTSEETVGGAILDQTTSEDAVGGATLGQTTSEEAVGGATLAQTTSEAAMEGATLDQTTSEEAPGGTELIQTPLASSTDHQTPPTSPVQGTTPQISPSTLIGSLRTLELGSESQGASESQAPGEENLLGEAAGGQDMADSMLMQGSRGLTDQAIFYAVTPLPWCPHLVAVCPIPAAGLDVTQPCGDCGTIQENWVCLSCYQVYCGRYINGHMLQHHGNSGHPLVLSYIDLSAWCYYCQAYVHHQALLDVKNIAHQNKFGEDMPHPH

[9] = biological target: T2, Protein deacetylase HDAC6 (Homo sapiens); settings: 5 to 1000 nM; remark: listed apart in the source
[10] = biological target: T2, Protein deacetylase HDAC6 (Homo sapiens); settings: 5 to 1000 nM; remark: listed apart in the source
[11] = biological target: T2, Protein deacetylase HDAC6 (Homo sapiens); settings: 50 nM

Chain of Histone deacetylase 5 (Q9UQL6 whole entry, the tested form may be a part): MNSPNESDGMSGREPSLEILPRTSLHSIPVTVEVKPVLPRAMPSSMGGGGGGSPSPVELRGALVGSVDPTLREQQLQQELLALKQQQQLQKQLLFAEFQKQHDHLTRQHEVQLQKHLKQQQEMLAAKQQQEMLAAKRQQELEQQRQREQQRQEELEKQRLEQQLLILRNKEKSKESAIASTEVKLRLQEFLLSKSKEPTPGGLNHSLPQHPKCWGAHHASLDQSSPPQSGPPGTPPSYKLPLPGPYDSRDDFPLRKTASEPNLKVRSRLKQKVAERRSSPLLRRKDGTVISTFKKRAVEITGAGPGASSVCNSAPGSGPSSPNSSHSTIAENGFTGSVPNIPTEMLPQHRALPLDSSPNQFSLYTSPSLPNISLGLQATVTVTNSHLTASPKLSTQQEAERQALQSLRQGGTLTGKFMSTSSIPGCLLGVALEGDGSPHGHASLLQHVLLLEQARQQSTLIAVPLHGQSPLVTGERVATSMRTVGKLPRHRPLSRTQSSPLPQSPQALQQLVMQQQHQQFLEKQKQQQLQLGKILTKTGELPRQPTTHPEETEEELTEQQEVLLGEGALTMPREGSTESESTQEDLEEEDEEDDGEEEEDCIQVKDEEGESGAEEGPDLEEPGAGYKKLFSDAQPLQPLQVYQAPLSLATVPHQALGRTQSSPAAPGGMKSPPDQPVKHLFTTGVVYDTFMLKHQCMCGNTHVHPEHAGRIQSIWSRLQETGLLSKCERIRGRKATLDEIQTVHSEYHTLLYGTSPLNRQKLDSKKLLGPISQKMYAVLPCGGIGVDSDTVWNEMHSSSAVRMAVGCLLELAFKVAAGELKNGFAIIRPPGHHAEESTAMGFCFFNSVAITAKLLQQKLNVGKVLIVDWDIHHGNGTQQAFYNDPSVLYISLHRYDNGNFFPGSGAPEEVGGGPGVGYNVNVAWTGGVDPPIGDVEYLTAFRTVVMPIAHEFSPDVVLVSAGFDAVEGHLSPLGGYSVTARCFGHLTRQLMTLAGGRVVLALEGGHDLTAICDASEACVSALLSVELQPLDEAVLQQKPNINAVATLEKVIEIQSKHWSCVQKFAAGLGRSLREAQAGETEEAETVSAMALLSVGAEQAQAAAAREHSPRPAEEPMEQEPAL
Chain of Histone deacetylase 3/Nuclear receptor corepressor 2 (HDAC3/NCoR2) (O15379 whole entry, the tested form may be a part): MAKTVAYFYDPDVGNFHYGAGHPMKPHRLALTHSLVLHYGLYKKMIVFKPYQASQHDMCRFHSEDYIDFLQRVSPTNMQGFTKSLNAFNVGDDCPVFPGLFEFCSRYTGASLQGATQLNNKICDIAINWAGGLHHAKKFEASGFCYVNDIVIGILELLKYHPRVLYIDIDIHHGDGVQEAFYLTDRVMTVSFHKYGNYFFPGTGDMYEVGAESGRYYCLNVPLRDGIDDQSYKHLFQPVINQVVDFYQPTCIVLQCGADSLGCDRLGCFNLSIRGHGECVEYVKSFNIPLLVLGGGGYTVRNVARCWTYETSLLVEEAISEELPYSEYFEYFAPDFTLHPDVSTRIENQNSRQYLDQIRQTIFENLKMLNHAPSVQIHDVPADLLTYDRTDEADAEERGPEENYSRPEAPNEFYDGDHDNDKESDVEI
Chain of Histone deacetylase 3/Nuclear receptor corepressor 2 (HDAC3/NCoR2) (Q9Y618 whole entry, further chain, the tested form may be a part): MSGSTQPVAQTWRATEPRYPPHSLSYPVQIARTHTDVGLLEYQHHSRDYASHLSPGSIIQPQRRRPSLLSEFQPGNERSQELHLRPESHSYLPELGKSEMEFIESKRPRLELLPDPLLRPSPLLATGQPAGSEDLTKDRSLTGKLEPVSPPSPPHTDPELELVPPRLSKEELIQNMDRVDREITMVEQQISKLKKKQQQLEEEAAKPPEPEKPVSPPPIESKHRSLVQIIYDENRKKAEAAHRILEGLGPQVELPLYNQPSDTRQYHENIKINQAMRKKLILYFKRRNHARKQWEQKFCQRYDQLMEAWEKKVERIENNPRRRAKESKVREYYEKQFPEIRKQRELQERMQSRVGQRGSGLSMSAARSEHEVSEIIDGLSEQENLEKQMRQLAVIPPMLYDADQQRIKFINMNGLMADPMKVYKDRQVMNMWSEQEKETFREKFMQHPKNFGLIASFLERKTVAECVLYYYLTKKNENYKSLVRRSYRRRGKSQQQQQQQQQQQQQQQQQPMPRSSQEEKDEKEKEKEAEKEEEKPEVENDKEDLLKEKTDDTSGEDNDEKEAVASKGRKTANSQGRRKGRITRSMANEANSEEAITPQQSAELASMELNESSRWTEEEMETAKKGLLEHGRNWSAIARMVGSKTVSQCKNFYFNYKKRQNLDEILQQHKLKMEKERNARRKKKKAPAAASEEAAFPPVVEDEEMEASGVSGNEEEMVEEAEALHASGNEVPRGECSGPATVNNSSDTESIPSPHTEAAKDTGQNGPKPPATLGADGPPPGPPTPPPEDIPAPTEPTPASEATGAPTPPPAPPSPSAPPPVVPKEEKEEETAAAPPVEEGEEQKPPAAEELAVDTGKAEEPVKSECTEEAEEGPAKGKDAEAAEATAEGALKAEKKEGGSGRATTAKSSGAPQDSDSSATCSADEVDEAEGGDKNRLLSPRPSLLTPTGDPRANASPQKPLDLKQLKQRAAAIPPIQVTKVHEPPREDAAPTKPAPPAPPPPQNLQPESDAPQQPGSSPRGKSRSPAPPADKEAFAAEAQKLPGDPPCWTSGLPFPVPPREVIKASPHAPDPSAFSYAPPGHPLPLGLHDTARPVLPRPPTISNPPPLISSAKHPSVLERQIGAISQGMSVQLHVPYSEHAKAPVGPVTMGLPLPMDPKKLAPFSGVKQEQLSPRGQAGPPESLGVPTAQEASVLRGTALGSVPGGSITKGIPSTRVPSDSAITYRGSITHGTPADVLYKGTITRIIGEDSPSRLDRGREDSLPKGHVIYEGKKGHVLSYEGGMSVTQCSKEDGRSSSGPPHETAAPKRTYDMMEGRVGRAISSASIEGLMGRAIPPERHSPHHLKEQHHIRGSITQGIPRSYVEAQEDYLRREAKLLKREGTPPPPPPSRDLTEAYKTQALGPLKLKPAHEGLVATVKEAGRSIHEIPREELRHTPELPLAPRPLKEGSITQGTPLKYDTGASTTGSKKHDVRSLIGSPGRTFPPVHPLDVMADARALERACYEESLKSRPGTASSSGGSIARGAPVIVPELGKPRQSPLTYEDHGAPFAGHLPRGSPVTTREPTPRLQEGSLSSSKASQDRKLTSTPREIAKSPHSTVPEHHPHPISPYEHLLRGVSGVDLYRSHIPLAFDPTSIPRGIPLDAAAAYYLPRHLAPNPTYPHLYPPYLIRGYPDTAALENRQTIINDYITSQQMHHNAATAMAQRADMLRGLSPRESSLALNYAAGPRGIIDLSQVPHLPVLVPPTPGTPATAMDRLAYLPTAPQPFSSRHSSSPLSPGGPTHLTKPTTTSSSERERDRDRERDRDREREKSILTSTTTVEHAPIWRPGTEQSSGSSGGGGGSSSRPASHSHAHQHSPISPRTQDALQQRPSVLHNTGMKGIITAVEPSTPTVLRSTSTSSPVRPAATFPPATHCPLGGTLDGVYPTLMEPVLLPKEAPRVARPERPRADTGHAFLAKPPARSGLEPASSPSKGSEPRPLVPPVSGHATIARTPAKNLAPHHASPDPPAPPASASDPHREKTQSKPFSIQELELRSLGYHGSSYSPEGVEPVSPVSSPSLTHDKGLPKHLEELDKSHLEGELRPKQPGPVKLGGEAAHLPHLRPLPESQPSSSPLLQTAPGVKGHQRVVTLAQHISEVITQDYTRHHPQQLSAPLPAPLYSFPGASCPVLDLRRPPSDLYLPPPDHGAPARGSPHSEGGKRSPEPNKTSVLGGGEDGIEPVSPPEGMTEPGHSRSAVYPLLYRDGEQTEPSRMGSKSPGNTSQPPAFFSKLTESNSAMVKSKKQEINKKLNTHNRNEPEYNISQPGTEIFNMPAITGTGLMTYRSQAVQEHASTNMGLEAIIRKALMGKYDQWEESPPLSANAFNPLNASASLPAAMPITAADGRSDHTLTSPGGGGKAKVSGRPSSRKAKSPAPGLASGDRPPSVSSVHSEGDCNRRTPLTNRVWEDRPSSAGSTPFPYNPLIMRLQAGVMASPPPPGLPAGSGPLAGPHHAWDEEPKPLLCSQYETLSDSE
Chain of Histone deacetylase 2 (Q92769 whole entry, the tested form may be a part): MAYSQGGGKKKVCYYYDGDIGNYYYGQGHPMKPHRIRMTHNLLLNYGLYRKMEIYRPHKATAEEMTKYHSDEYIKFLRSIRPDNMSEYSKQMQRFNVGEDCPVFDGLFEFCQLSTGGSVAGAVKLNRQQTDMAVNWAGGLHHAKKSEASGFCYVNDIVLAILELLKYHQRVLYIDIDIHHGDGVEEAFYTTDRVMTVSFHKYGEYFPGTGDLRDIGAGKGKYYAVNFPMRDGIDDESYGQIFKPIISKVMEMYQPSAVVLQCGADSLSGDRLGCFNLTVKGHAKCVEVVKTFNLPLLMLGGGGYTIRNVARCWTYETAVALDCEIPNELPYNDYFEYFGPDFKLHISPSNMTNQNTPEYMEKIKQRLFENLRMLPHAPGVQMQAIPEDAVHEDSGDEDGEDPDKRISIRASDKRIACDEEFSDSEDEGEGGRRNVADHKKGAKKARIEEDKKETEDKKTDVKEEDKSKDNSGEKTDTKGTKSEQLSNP

Ki (Histone deacetylase 2): 774 nM | Ki (Histone deacetylase 8): 173 nM | Ki [1]: 306 nM | Ki (Histone deacetylase 5): 701 nM | inhibition [8]: Active | inhibition [9]: Active | inhibition [10]: Active | inhibition [11]: Active
SMILES: CN1C(=O)C2CN(Cc3c2c2ccccc2n3Cc2ccc(C(=O)NO)cc2)C1=O (stereo unspecified)
Activity (Jurkat): inactive | Activity (PBMC): Non-Toxic | inhibition (Mus musculus [2]): Active | inhibition (Mus musculus [3]): Active | Activity (Mus musculus [4]): 25% | Activity (Mus musculus [5]): Active | Activity (Mus musculus [6]): Active | Activity (Mus musculus [7]): Active
